Test results as given in ChEMBL document CHEMBL4219021, “Discovery of a Small-Molecule Degrader of Bromodomain and Extra-Terminal (BET) Proteins with Picomolar Cellular Potencies and Capable of Achieving Tumor Regression” (J Med Chem, 2018).
Calls of active or inactive are those of the source. The rule behind the calls is not given here.

How the values were obtained:
[1] = target: T1, Bromodomain-containing protein 3 (Homo sapiens, UniProt Q15059); assay: Inhibition of FAM-labeled ZBA248 binding to recombinant N-terminal His6-tagged BRD3 bromodomain 1 (24 to 144 residues) (unknown origin) expressed in Escherichia coli Rosetta2 DE3 after 30 mins by fluorescence polarization assay
RS4-11 [2] = assay: Induction of apoptosis in human RS4:11 cells at 30 to 300 nM after 24 hrs by Annexin-V/propidium iodide staining based flow cytometry; type: functional, cell-based
Outline: (§1)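 RS4;11 or MOLM-13 cells treated with compound for 24 h, then analyzed by flow cytometry. Cell cycle read by propidium iodide staining and apoptosis by annexin V/propidium iodide staining.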

Homo sapiens = species on record: Homo sapiens; assay: Induction of cereblon/cullin 4A-mediated BET degradation in human RS4:11 cells assessed as downregulation of c-myc protein level at 300 to 1000 nM after 24 hrs by Western blot method; type: cell-based
Outline: (§2)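 RS4;11 cells (2 × 10⁶/well) treated for 24 h at the indicated concentrations. Lysed in RIPA with protease inhibitors and immunoblotted for BRD2, BRD3, BRD4, c-Myc and PARP, with GAPDH as loading control.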

[3] = target: T2, Bromodomain-containing protein 4 (Homo sapiens, UniProt O60885); assay: Inhibition of FAM-labeled ZBA248 binding to recombinant N-terminal His6-tagged BRD4 bromodomain 2 (333 to 460 residues) (unknown origin) expressed in Escherichia coli Rosetta2 DE3 after 30 mins by fluorescence polarization assay
MOLM-13 [4] = assay: Induction of apoptosis in human MOLM13 cells at 30 to 300 nM after 24 hrs by Annexin-V/propidium iodide staining based flow cytometry; type: functional, cell-based; outline: as §1
[5] = target: T3, Protein cereblon/Bromodomain-containing protein 4/Cullin-4A (Homo sapiens) (UniProt O60885+Q96SW2+Q13619); assay: Induction of cereblon/cullin 4A-mediated BRD4 degradation in human RS4:11 cells at 30 to 1000 nM after 24 hrs by Western blot method; type: cell-based
Outline: (§3)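 Western blot of RS4;11 cells (2 × 10⁶ cells/well) in RPMI 1640 with 10% FBS, 37 °C, 5% CO₂, used within three months of thawing. Compound exposure was 3 h or 24 h at the indicated concentrations. Cells were lysed in RIPA with protease inhibitors, and BRD2, BRD3 and BRD4 were detected with specific antibodies, with GAPDH as loading control.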

[6] = target: T2, Bromodomain-containing protein 4; assay: Inhibition of FAM-labeled ZBA248 binding to recombinant N-terminal His6-tagged BRD4 bromodomain 1 (44 to 168 residues) (unknown origin) expressed in Escherichia coli Rosetta2 DE3 after 30 mins by fluorescence polarization assay
[7] = target: T4, Protein cereblon/Bromodomain-containing protein 2/Cullin-4A (Homo sapiens) (UniProt P25440+Q96SW2+Q13619); assay: Induction of cereblon/cullin 4A-mediated BRD2 degradation in human RS4:11 cells at 30 to 1000 nM after 24 hrs by Western blot method; type: cell-based; outline: as §2
[8] = target: T4, Protein cereblon/Bromodomain-containing protein 2/Cullin-4A (Homo sapiens); assay: Induction of cereblon/cullin 4A-mediated BRD2 degradation in human RS4:11 cells at 100 to 300 nM after 3 hrs by Western blot method; type: cell-based
Outline: (§4)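 RS4;11 cells (2 × 10⁶/well) treated for 3 h at the indicated concentrations. Lysed in RIPA with protease inhibitors and immunoblotted for BRD2, BRD3 and BRD4 with specific antibodies.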

[9] = target: T3, Protein cereblon/Bromodomain-containing protein 4/Cullin-4A (Homo sapiens); assay: Induction of cereblon/cullin 4A-mediated BRD4 degradation in human RS4:11 cells at 100 to 300 nM after 3 hrs by Western blot method; type: cell-based; outline: as §3
RS4-11 [10] = assay: Cytotoxicity against human RS4:11 cells assessed as cell growth inhibition after 4 days by WST-8 assay; type: functional, cell-based; conditions: RS4-11, 96 h
MOLM-13 [11] = assay: Cytotoxicity against human MOLM13 cells assessed as cell growth inhibition after 4 days by WST-8 assay; type: functional, cell-based; conditions: MOLM-13, 96 h
MOLM-13 [12] = assay: Induction of cell cycle arrest in human MOLM13 cells after 24 hrs by propidium iodide staining based flow cytometry; type: functional; outline: as §1
[13] = target: T1, Bromodomain-containing protein 3; assay: Inhibition of FAM-labeled ZBA248 binding to recombinant N-terminal His6-tagged BRD3 bromodomain 2 (306 to 417residues) (unknown origin) expressed in Escherichia coli Rosetta2 DE3 after 30 mins by fluorescence polarization assay
[14] = target: T5, Protein cereblon/Bromodomain-containing protein 3/Cullin-4A (Homo sapiens) (UniProt Q15059+Q96SW2+Q13619); assay: Induction of cereblon/cullin 4A-mediated BRD3 degradation in human RS4:11 cells at 30 to 1000 nM after 24 hrs by Western blot method; type: cell-based; outline: as §3
[15] = target: T6, Bromodomain-containing protein 2 (Homo sapiens, UniProt P25440); assay: Inhibition of FAM-labeled ZBA248 binding to recombinant N-terminal His6-tagged BRD2 bromodomain 1 (72 to 205 residues) (unknown origin) expressed in Escherichia coli Rosetta2 DE3 after 30 mins by fluorescence polarization assay
[16] = target: T5, Protein cereblon/Bromodomain-containing protein 3/Cullin-4A (Homo sapiens); assay: Induction of cereblon/cullin 4A-mediated BRD3 degradation in human RS4:11 cells at 100 to 300 nM after 3 hrs by Western blot method; type: cell-based; outline: as §4
[17] = target: T6, Bromodomain-containing protein 2; assay: Inhibition of FAM-labeled ZBA248 binding to recombinant N-terminal His6-tagged BRD2 bromodomain 2 (349 to 460 residues) (unknown origin) expressed in Escherichia coli Rosetta2 DE3 after 30 mins by fluorescence polarization assay
RS4-11 [18] = assay: Induction of cell cycle arrest in human RS4:11 cells after 24 hrs by propidium iodide staining based flow cytometry; type: functional; outline: as §1

T1 sequence (Q15059 whole entry, the tested form may be a part): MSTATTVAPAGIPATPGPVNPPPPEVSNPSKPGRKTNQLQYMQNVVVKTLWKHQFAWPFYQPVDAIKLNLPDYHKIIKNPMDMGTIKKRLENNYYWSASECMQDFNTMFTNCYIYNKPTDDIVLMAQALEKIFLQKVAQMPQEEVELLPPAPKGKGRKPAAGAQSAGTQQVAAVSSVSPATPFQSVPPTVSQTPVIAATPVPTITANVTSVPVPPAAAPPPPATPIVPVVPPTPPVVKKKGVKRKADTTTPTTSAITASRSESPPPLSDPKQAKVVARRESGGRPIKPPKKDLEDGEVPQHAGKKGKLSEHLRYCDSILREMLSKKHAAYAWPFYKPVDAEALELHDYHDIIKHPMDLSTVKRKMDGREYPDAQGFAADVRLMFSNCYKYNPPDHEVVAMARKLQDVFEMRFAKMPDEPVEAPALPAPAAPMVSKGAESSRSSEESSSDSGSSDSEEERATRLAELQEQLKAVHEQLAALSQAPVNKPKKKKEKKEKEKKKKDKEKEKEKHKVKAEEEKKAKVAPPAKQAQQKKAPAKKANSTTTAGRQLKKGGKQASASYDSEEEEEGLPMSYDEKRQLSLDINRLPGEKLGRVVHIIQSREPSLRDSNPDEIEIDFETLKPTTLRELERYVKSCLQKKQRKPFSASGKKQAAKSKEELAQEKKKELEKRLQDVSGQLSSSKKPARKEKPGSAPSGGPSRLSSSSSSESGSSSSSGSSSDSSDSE
T6 sequence (P25440 whole entry, the tested form may be a part): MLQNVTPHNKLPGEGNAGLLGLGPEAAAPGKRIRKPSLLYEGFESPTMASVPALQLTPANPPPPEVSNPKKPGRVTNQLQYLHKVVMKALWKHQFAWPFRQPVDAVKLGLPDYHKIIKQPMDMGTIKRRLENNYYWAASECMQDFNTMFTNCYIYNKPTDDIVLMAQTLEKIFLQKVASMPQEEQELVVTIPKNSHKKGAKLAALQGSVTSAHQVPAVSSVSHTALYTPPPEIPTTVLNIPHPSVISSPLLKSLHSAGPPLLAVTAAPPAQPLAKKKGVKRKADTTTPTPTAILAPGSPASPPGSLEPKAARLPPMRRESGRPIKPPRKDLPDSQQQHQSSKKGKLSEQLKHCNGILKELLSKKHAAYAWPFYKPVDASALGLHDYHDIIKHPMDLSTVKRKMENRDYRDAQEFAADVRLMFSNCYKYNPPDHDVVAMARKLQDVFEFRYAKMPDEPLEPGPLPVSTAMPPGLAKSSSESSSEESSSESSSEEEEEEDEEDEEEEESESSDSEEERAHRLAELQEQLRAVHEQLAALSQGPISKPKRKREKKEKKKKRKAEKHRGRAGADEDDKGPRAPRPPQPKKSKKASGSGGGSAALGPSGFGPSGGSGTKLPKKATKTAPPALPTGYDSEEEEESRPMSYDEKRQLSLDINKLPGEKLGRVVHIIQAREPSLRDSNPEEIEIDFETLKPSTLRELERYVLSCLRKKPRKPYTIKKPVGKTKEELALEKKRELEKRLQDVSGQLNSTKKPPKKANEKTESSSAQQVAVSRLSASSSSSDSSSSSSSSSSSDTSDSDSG
T4 sequence (P25440 whole entry, looked up): as the sequence (P25440 whole entry, the tested form may be a part) above
T4 sequence (Q13619 whole entry, looked up): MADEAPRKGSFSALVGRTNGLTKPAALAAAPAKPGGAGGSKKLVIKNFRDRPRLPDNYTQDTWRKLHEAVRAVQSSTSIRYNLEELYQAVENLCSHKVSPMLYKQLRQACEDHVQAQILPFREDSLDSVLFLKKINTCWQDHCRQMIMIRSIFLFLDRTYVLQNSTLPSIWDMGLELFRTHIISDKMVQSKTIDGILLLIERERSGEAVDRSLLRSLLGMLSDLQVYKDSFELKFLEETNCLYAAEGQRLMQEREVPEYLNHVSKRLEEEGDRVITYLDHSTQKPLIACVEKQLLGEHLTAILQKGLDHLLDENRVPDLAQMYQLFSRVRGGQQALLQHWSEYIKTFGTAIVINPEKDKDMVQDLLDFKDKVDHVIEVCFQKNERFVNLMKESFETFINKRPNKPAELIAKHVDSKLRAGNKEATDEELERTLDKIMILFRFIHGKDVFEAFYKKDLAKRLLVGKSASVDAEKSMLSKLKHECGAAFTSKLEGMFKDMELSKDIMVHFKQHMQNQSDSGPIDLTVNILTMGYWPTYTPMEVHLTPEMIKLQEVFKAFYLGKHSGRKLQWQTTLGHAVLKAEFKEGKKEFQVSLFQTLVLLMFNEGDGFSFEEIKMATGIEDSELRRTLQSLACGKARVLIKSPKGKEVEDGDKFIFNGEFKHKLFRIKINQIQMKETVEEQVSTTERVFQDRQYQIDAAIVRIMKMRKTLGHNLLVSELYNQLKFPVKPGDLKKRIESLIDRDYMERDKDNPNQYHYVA
T4 sequence (Q96SW2 whole entry, looked up): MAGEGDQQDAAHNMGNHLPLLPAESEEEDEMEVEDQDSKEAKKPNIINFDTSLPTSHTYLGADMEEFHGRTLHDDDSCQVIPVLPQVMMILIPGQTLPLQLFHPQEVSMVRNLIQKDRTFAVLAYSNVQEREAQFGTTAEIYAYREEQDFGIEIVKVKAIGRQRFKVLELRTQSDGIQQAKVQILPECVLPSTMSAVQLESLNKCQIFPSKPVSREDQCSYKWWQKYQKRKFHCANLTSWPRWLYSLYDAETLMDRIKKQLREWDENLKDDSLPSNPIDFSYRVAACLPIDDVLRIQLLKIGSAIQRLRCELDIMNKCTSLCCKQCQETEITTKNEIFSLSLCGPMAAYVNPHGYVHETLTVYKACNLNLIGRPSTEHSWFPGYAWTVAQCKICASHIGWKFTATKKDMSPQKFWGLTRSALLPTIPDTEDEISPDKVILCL
T5 sequence (Q13619 whole entry, looked up, the tested form may be a part): as the sequence (Q13619 whole entry, looked up) above
T5 sequence (Q15059 whole entry, looked up, the tested form may be a part): as the sequence (Q15059 whole entry, the tested form may be a part) above
T5 sequence (Q96SW2 whole entry, looked up, the tested form may be a part): as the sequence (Q96SW2 whole entry, looked up) above

CCn1nc(C2CC2)cc1Nc1nc(C(=O)NC)nc2[nH]c3cc(-c4c(C)noc4C)c(OC)cc3c12
IC50 [1]: 6.6 nM
Ki [1]: 0.18 nM
Activity (RS4-11 [2]): inactive
Activity (Homo sapiens): Active
IC50 [3]: 7 nM
Ki [3]: 1 nM
Activity (MOLM-13 [4]): inactive
Activity [5]: inactive
IC50 [6]: 7 nM
Ki [6]: 0.5 nM
Activity [7]: inactive
Activity [8]: inactive
Activity [9]: inactive
IC50 (RS4-11 [10]): 24.1 nM
IC50 (MOLM-13 [11]): 25.6 nM
Activity (MOLM-13 [12]): Dose-dependent effect
IC50 [13]: 1.9 nM
Ki [13]: 0.21 nM
Activity [14]: inactive
IC50 [15]: 3.1 nM
Ki [15]: 0.9 nM
Activity [16]: inactive
IC50 [17]: 3.9 nM
Ki [17]: 0.27 nM
Activity (RS4-11 [18]): Dose-dependent effect
